Compounds with a hit are over-represented: about 8.4% of the library has one in this group of screens.
Ecoli tolC: blocks growth of E. coli BW25113 tolC mutant. OD615. growth inhibition, % at 10 µM (by protocol). actives 2.2% (n = 65,000);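 active = growth inhibition at or above a cutoff equal to the mean over every tested compound plus 3 SD, cut at about 60% in these data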;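 note: growth measured after 20 h incubation at 37 °C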
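Test system: E. coli BW25113 ΔtolC::kan bacteria | Medium: Kanamycin-containing LB broth (50 µg/mL) | Dosing: One dose of 10 µM final | Times: 20 h incubation with compound, 37 °C | Detection: Optical density read at 615 nm | Read-out basis: Percent growth inhibition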
Cav32 inh: blocks human Cav3.2 T-type calcium channel; Cav3.2-expressing cells, Fluo-4 calcium fluorescence FDSS; active compounds read low; AID 449739; O95180; B-score at 10 µM; actives 4% (n = 100,000);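 active = single-dose well whose peak fluorescence ratio is a statistical outlier from its plate by either plate-standardised score or position-corrected B-score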
PostGolgi yeast: growth inhibition of a yeast mutant, post-Golgi transport screen | post-Golgi transport phenotypic cell assay | inhibition, % at 10 µM | actives 0.9% (n = 98,000) | AID 739;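 note: yeast cells grown in 1536-well plates; yeast grown about 18 h at 30C before absorbance read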
E coli WT exp: blocks growth of wild type E. coli BW25113 | OD600 absorbance | growth inhibition, % at 100 µM | actives 0.15% (n = 98,000) | AID 710;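 active = growth inhibition above about 50% at one test dose, limit read from the data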;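 note: growth measured after 20 h incubation at 37 °C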
PostGolgi ctrl: yeast control strain growth, post-Golgi counter-screen; efflux-deficient yeast background strain, growth absorbance A615, 16 h; inhibition, % at 10 µM; actives 5% (n = 98,000)
Of the large screens only hits and unclear results are named; the others gave an inactive call. Cut-off read from the data, not from the text of the source, unless noted: active = inhibition above about 30%; inactive = the rest.

CCOC(=O)N=S(=O)(Oc1ccc([N+](=O)[O-])cc1)c1ccccc1 (configuration not stated)	none (no result: Ecoli tolC)
O=C(c1cc(-c2ccc(Cl)cc2)n(-c2ccc(Cl)c(Cl)c2)n1)N1CCOCC1	PostGolgi ctrl 40 (no result: Ecoli tolC, Cav32 inh)
COc1ccc(-n2c(Cc3cccn3C)nnc2SCC(=O)Nc2ccccc2OC)cc1	Cav32 inh -2.7
COc1ccc(-c2cc(C(=O)Nc3c(C)nn(Cc4ccccc4)c3C)no2)cc1	none
Cc1cccc2c1NC(=O)/C2=C\C(=O)c1cccs1	PostGolgi ctrl 52 (no result: Ecoli tolC)
COc1ccc(CNC2CC(=O)N(C)C2=O)cc1 (configuration not stated)	PostGolgi ctrl 35
O=C(Nc1nc(-c2ccccc2)cs1)C1COc2ccccc2O1 (configuration not stated)	none (no result: Ecoli tolC)
COc1ccc(-n2nc(C(=O)NCC(=O)Nc3ccccn3)c3ccccc3c2=O)cc1Cl	none (no result: Ecoli tolC, Cav32 inh)
CC(=O)c1c(C(C)=O)c(C)n(-c2nc(-c3ccc(C)c(C)c3)c(C)s2)c1C	PostGolgi ctrl 48 (no result: Ecoli tolC)
COc1cccc(-c2csc(N3CCN(C(=O)C4CCCCC4)CC3)n2)c1	Ecoli tolC 69, PostGolgi ctrl 38 (no result: Cav32 inh)
c1ccc(CCNc2ncnc3scc(C4COc5ccccc5O4)c23)cc1 (configuration not stated)	PostGolgi ctrl 43.5 (no result: Ecoli tolC)
O=C(Nc1ccc(SC(F)F)cc1)c1ccc2nccnc2c1	PostGolgi ctrl 31.1
OC1(c2cccc(C(F)(F)F)c2)CCN(c2ncnc3c2[nH]c2ccc(F)cc23)CC1	Ecoli tolC 100, PostGolgi ctrl 33 (no result: Cav32 inh)
COc1cc(/C=N/NC(=O)c2cncc(Br)c2)ccc1OC(=O)c1ccc2c(c1)OCO2	none (no result: Ecoli tolC)
O=C(CSc1nc2ccccc2c(=O)n1C1CC1)NCc1ccccc1	PostGolgi ctrl 36
O=C(CCCSc1nnnn1-c1cccc2ccccc12)c1ccc(F)cc1	Cav32 inh -4.6, PostGolgi ctrl 32 (no result: Ecoli tolC)
CC(C)C[C@H]1C(=O)N2CCC[C@H]2[C@]2(O)O[C@](NC(=O)[C@@H]3C=C4c5cccc6[nH]c(Br)c(c56)CC4N(C)C3)(C(C)C)C(=O)N12 (some centres not stated)	Cav32 inh -4.8 (no result: PostGolgi yeast, E coli WT exp, PostGolgi ctrl)
CCOC(=O)N1CCN(C(=O)c2ccc(N(Cc3ccccc3)S(C)(=O)=O)cc2)CC1	none (no result: Ecoli tolC)
CCn1ncc(/C=N\NC(=O)c2cc(-c3ccc(C)cc3C)nc3ccccc23)c1C	none (no result: Ecoli tolC)
COCCN1CSC(=S)N(Cc2ccco2)C1	E coli WT exp 62
CN1c2ccccc2C(O)=C(C(=S)Nc2ccc(Cl)cc2)S1(=O)=O	Cav32 inh -7.4 (no result: Ecoli tolC)
CC(C)Nc1nc(SCC(=O)Nc2ccccc2)nc(N2CCOCC2)n1	none (no result: Cav32 inh)
COc1ccc(NC(=O)C2CCC(=O)N2S(=O)(=O)c2ccc(C)cc2)c(OC)c1 (configuration not stated)	none
c1cc(-c2cc3cc(N4CCOCC4)ccc3o2)cs1	none (no result: Ecoli tolC, PostGolgi yeast, E coli WT exp, PostGolgi ctrl)
C=CCn1c(CCCNC(=O)C(C)(C)C)nc2ccccc21	PostGolgi ctrl 30
O=C(Nc1ccccc1)OCc1cc(-c2ccccc2Cl)on1	PostGolgi ctrl 33 (no result: Ecoli tolC, Cav32 inh)
CCCN(CCC)C(=O)Cc1coc2ccc3ccccc3c12	Cav32 inh -6.3, PostGolgi ctrl 42 (no result: Ecoli tolC)
Cc1sc2ncn(CC(=O)OC(C)C)c(=O)c2c1C	none (no result: Ecoli tolC)
Cc1cccc(-n2c(N)cc(=O)nc2SCC(=O)Nc2nnc(C)s2)c1	none (no result: Ecoli tolC)
Cc1ccc(CNC(=O)C2CC(c3cccc(F)c3)=NO2)cc1 (configuration not stated)	none (no result: Ecoli tolC, PostGolgi yeast, E coli WT exp, PostGolgi ctrl)
CC(C)(C)c1csc(NC(=O)c2ccc3nccnc3c2)n1	none (no result: Ecoli tolC)
O=C(CCN1C(=O)c2ccccc2C1=O)N1CCC(c2ccccc2)C1 (configuration not stated)	PostGolgi ctrl 32
Cc1ccc(NC(=O)N/C=C/c2ccc(Cl)cc2)cc1	PostGolgi ctrl 31 (no result: Ecoli tolC, Cav32 inh)
CCOc1ccc(NS(=O)(=O)c2ccc3[nH]cc(C(=O)N(CC)CC)c(=O)c3c2)cc1	none (no result: Cav32 inh)
Cc1ccnc(N2C(=O)c3cccc4c([N+](=O)[O-])ccc(c34)C2=O)c1	PostGolgi yeast 105, PostGolgi ctrl 53 (no result: Ecoli tolC)
Cc1occc1-c1nnc(SCC(=O)Nc2ccccc2)n1CCc1ccccc1	none
COc1cccc(-c2cc(C(=O)Nc3c(C)nn(Cc4ccccc4C)c3C)no2)c1	Ecoli tolC 71, Cav32 inh -3.9
CCN(Cc1ccccc1)C(=O)CCc1nc(-c2ccc(C)cc2)no1	Ecoli tolC 88, Cav32 inh -7.5, PostGolgi ctrl 42
CN(Cc1ccccc1)S(=O)(=O)c1ccc(S(=O)(=O)N2CCN(CCC#N)CC2)cc1	none (no result: Cav32 inh, PostGolgi yeast, E coli WT exp, PostGolgi ctrl)
COc1ccc(CCN2C(=O)c3[nH]nc(-c4ccccc4O)c3C2c2ccccc2)cc1OC (configuration not stated)	none
O=C(Nc1ccc(Cl)c(Cl)c1)C1=Cc2ccccc2OC1	PostGolgi ctrl 42 (no result: Ecoli tolC)
Cc1ccc(-c2cc(C(F)F)nc(N3CCC(C)CC3)n2)cc1	none
C/C(=N\OC(=O)NC(C)C)c1sc(-c2ccccc2)nc1C	none (no result: Ecoli tolC)
CN(Cc1ccccc1)C(=O)CCS(=O)(=O)c1ccc2c(c1)n(C)c(=O)c(=O)n2C	Cav32 inh -4.9
C=CCn1c(SCC(=O)N2CCCC2)nc2scc(-c3cccs3)c2c1=O	none (no result: Ecoli tolC, Cav32 inh)
CC(C)C1Cc2c(sc3[nH]c(=S)n(Cc4ccccc4)c(=O)c23)CO1 (configuration not stated)	none (no result: Ecoli tolC)
Cc1ccc(C(=O)COC(=O)C2C3C=CC(C3)C2C(=O)OCC(=O)c2ccc(C)c(C)c2)cc1C (configuration not stated)	Cav32 inh -5.1 (no result: Ecoli tolC)
CNC(=O)CSc1nnnn1-c1cc(C)ccc1C	none (no result: Ecoli tolC, PostGolgi yeast, E coli WT exp, PostGolgi ctrl)
O=C(NC(=S)NNC(=O)c1cccs1)c1ccco1	E coli WT exp 67 (no result: Ecoli tolC, Cav32 inh)
CN(C)CCCNC(=O)c1ccc(-c2nc(-c3ccc(Cl)cc3)cs2)cc1	PostGolgi ctrl 38 (no result: Ecoli tolC)
COC(=O)C1(Cc2ccc(O)c(CC3OC3(C)C)c2)OC(=O)C(O)=C1c1ccc(O)cc1 (configuration not stated)	none (no result: Ecoli tolC, PostGolgi yeast, E coli WT exp, PostGolgi ctrl)
Brc1cc(Br)c2nc(-c3ccc(N4CCOCC4)cc3)ccc2c1	PostGolgi ctrl 36 (no result: Ecoli tolC, Cav32 inh)
COc1ccc(C(=O)NNC(=S)NC(=O)c2ccco2)cc1	Cav32 inh -5.5, E coli WT exp 80 (no result: Ecoli tolC)
Clc1ccc(Cn2cccc2C2=NCCO2)cc1	none
CCCn1c(=O)c2ccccc2n2c(SCC(=O)c3ccc(CC)cc3)nnc12	none (no result: Ecoli tolC)
CCOc1ccc(-c2n[nH]c(C)c2Oc2ccc(OC)cc2)c(O)c1	Ecoli tolC 95, PostGolgi ctrl 33
C=CCn1c(N)c(C(=O)OCCC)c2nc3ccccc3nc21	none
COCCOc1cc(-n2ccnc2SC)c(Cl)cc1Cl	none (no result: Ecoli tolC)
N#Cc1c(NC(=O)CSc2nc(-c3ccco3)cc(C(F)(F)F)n2)sc2c1CCCC2	none
COC(=O)Nc1ccc(S(=O)(=O)N2CCN(c3ccc(F)cc3)CC2)cc1	PostGolgi ctrl 38
Cc1ccc2cc(CN(Cc3ccco3)C(=O)NCc3ccccc3)c(=O)[nH]c2c1C	Cav32 inh -4.32
O=C(c1ccco1)N1CCN(c2ncnc3c2[nH]c2ccccc23)CC1	PostGolgi yeast 43 (no result: Cav32 inh)
O=C(Nc1ccc(-c2noc(-c3cccs3)n2)cc1)c1cccnc1	none
FC(F)(F)c1cc(-c2ccco2)nc(NCc2ccccc2)n1	none

Screens (PubChem BioAssay)
